Test results: ChEMBL document CHEMBL4837218, “Synthesis and in vitro antitumour activity of 4(R)-methyl-3-O-phosphonomethyl-α-l-threose nucleosides” (Eur J Med Chem, 2021)
Activity calls are given as the source filed them. No cut-off for these calls is given here.

Experiments:
MCF7 [1] = test: Anticancer activity against human MCF7 cells assessed as inhibition of cell growth measured after 72 hrs by MTT assay; type: functional, cell-based; conditions: MCF7, 72 h
Outline: (§1)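 Cells seeded at 3000 exponentially growing cells/well and incubated 12 h at 37 °C. Medium then replaced with fresh medium containing graded compound concentrations for 72 h; 5-FU positive control. MTT (5 mg/mL solution) added for 4 h, formazan dissolved in DMSO, absorbance read at 570 nm (reference 630 nm). Relative percentage inhibition of viable cells calculated; IC50 reported as mean ± standard deviation.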

MGC-803 = test: Anticancer activity against human MGC-803 cells assessed as inhibition of cell growth measured after 72 hrs by MTT assay; type: functional, cell-based; conditions: MGC-803, 72 h; outline: as §1
MDA-MB-231 [2] = test: Cell cycle arrest in human MDA-MB-231 cells assessed as accumulation at G2/M phase at 3 uM measured after 48 hrs by propidium iodide staining based flow cytometry (reference value: 15.46 %); type: functional
MDA-MB-231 [3] = test: Cell cycle arrest in human MDA-MB-231 cells assessed as accumulation at G1 phase at 9 uM measured after 48 hrs by propidium iodide staining based flow cytometry (reference value: 46.28%); type: functional
MDA-MB-231 [4] = test: Cell cycle arrest in human MDA-MB-231 cells assessed as accumulation at S phase at 9 uM measured after 48 hrs by propidium iodide staining based flow cytometry (reference value: 35.54 %); type: functional
MDA-MB-231 [5] = test: Induction of apoptosis in human MDA-MB-231 cells assessed as early apoptotic cells at 3 uM measured after 48 hrs by Annexin V-FITC/propidium iodide staining based flow cytometric analysis (reference value: 1%); type: functional
MDA-MB-231 [6] = test: Induction of apoptosis in human MDA-MB-231 cells assessed as early apoptotic cells at 9 uM measured after 48 hrs by Annexin V-FITC/propidium iodide staining based flow cytometric analysis (reference value: 1%); type: functional
MDA-MB-231 [7] = test: Induction of mitochondrial membrane potential loss in human MDA-MB-231 cells assessed as red fluorescence intensity at 9 uM measured after 48 hrs by JC1 staining-based flow cytometry analysis (reference value: 99.2 %); type: functional
MCF7 [8] = test: Induction of DNA damage in human MCF7 cells assessed as increase in Chk2 protein expression at 1 to 4 uM measured after 48 hrs by western blot analysis; type: functional, cell-based; conditions: dose 1-4 µM
Outline: (§2)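 Cells exposed to graded concentrations for 48 h, then proteins extracted. Run on SDS-PAGE (5–15% gels) and transferred to nitrocellulose. Blocked 2 h in 5% nonfat milk in PBS/0.1% Tween 20, primary antibody overnight at 4 °C, biotin-conjugated secondary 1 h. Visualized on X-ray film with densitometric quantitation; three independent experiments.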

MCF7 [9] = test: Induction of G2/M phase cell cycle arrest in human MCF7 cells assessed as decrease in cyclinB1 protein expression at 1 to 4 uM measured after 48 hrs by western blot analysis; type: functional, cell-based; conditions: dose 1-4 µM; outline: as §2
MDA-MB-231 [10] = test: Induction of DNA damage in human MDA-MB-231 cells assessed as increase in ATM protein expression at 3 to 9 uM measured after 48 hrs by western blot analysis; type: functional, cell-based; conditions: dose 3-9 µM; outline: as §2
MDA-MB-231 [11] = test: Induction of DNA damage in human MDA-MB-231 cells assessed as increase in Chk1 protein expression at 3 to 9 uM measured after 48 hrs by western blot analysis; type: functional, cell-based; conditions: dose 3-9 µM; outline: as §2
MDA-MB-231 [12] = test: Induction of G2/M phase cell cycle arrest in human MDA-MB-231 cells assessed as increase in Cdc25c protein expression at 3 to 9 uM measured after 48 hrs by western blot analysis; type: functional, cell-based; conditions: dose 3-9 µM
MCF7 [13] = test: Induction of apoptosis in human MCF7 cells assessed as increase in Noxa protein expression at 1 to 4 uM measured after 48 hrs by western blot analysis; type: functional, cell-based; conditions: dose 1-4 µM
Outline: (§3)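 MCF-7 and MDA-MB-231 breast cancer cells treated 48 h with a concentration series, then lysed for protein. SDS-PAGE on 5–15% gels, transfer to nitrocellulose. Blocked 2 h in 5% nonfat milk/PBS-0.1% Tween 20, primary antibodies overnight at 4 °C, biotin-conjugated secondary 1 h. X-ray film detection with densitometric quantification.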

MDA-MB-231 [14] = test: Induction of apoptosis in human MDA-MB-231 cells assessed as increase in cleaved PARP protein expression at 3 to 9 uM measured after 48 hrs by western blot analysis; type: functional, cell-based; conditions: dose 3-9 µM; outline: as §3
MDA-MB-231 [15] = test: Induction of apoptosis in human MDA-MB-231 cells assessed as increase in Bax to Bcl2 ratio at 3 to 9 uM measured after 48 hrs by western blot analysis; type: functional, cell-based; conditions: dose 3-9 µM; outline: as §3
MDA-MB-231 [16] = test: Induction of apoptosis in human MDA-MB-231 cells assessed as increase in Bad protein expression at 3 to 9 uM measured after 48 hrs by western blot analysis; type: functional, cell-based; conditions: dose 3-9 µM; outline: as §3
MDA-MB-231 [17] = test: Induction of apoptosis in human MDA-MB-231 cells assessed as increase in Noxa protein expression at 3 to 9 uM measured after 48 hrs by western blot analysis; type: functional, cell-based; conditions: dose 3-9 µM; outline: as §3
MDA-MB-231 [18] = test: Cell cycle arrest in human MDA-MB-231 cells assessed as accumulation of cells at G2/M phase at 9 uM in presence of cdc25c inhibitor, NSC663284 measured after 48 hrs by PI staining based flow cytometry; type: functional
Outline: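 Four arms (untreated, test compound alone, 0.3 NSC663284 alone, combination) applied to cells for 48 h. Cells were fixed in 70% ice-cold ethanol at 4 °C overnight and stained with RNase/PI for 30 min in the dark. G2/M fraction was read by flow cytometry.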

MDA-MB-231 [19] = test: Induction of apoptosis in human MDA-MB-231 cells assessed as late apoptotic cells at 9 uM measured after 48 hrs in presence of cdc25c inhibitor, NSC663284 by AnnexinV-FITC/PI staining based flow cytometry (reference value: 8.3%); type: functional
MCF7 [20] = test: Induction of G2/M phase cell cycle arrest in human MCF7 cells assessed as upregulation of cdc25c protein expression at 4 uM measured after 48 hrs in presence of cdc25c inhibitor, NSC663284 by western blot analysis; type: functional, cell-based
Outline: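 Four groups (untreated, test compound, 0.3 NSC663284, combination) treated 48 h before protein extraction. Lysates resolved by SDS-PAGE (5–15%) and blotted to nitrocellulose. Blocked 2 h in 5% milk/PBS-0.1% Tween 20, primary antibody overnight at 4 °C, biotinylated secondary 1 h. Detected on X-ray film and quantified by densitometry.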

MDA-MB-231 [21] = test: Induction of G2/M phase cell cycle arrest in human MDA-MB-231 cells assessed as upregulation of cdc25c protein expression at 9 uM measured after 48 hrs in presence of cdc25c inhibitor, NSC663284 by western blot analysis; type: functional, cell-based
MDA-MB-231 [22] = test: Induction of apoptosis in human MDA-MB-231 cells assessed as increase in cleaved caspase 3 protein expression at 9 uM measured after 48 hrs in presence of cdc25c inhibitor, NSC663284 by western blot analysis; type: functional, cell-based
Outline: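 Four arms per cell line: untreated, test compound, 0.3 µM NSC663284 alone, and combination. Proteins harvested after 48 h and resolved by SDS-PAGE on 5–15% gels, transferred to nitrocellulose. Blocked 2 h in milk/PBS-Tween, primary antibodies overnight at 4 °C, biotin-conjugated secondary. Read on X-ray film with densitometry.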

MDA-MB-231 [23] = test: Induction of G2/M phase cell cycle arrest in human MDA-MB-231 cells assessed as upregulation of p-cdc25c at ser216 residue protein expression at 9 uM measured after 48 hrs by western blot analysis; type: functional, cell-based

With `C[C@H]1O[C@@H](n2cnc3c(N)nc(F)nc32)[C@H](O)[C@H]1OCP(=O)([O-])[O-].[Na+].[Na+]` the IC50 (MCF7 [1]) was 0.476 µM, the IC50 (MGC-803) was 6.18 µM and the Activity (MDA-MB-231 [2]) was 20.27%. For the same compound, the Activity (MDA-MB-231 [3]) was 33.66%, the Activity (MDA-MB-231 [4]) was 32.34% and the Activity (MDA-MB-231 [5]) was 14.5%. For the same compound, the Activity (MDA-MB-231 [6]) was 24.8%, the Activity (MDA-MB-231 [7]) was 37% and the Activity (MCF7 [8]) was “Active”. The Activity (MCF7 [9]) was “Active”, the Activity (MDA-MB-231 [10]) was “Active” and the Activity (MDA-MB-231 [11]) was “Active”. The Activity (MDA-MB-231 [12]) was “Active”, the Activity (MCF7 [13]) was “Active” and the Activity (MDA-MB-231 [14]) was “Active”. For the same compound, the Activity (MDA-MB-231 [15]) was “Active”, the Activity (MDA-MB-231 [16]) was “Active” and the Activity (MDA-MB-231 [17]) was “Active”. The Activity (MDA-MB-231 [18]) was “inactive”, the Activity (MDA-MB-231 [19]) was 3.2% and the Activity (MCF7 [20]) was “inactive”. The Activity (MDA-MB-231 [21]) was “inactive”, the Activity (MDA-MB-231 [22]) was “inactive” and the Activity (MDA-MB-231 [23]) was “Active”.
